Assay results: ChEMBL document CHEMBL5058577, “EUbOPEN Chemogenomics Library 2 (Multiplex)” (2022)

Test system: Fibroblast
Test: Multiplex assay against human fibroblast
Type: toxicity, cell-based
How it was run: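 Live cells were stained at seeding with Hoechst33342, BioTracker Green Microtubule Cytoskeleton Dye, MitoTracker Red and Annexin V Alexa Fluor 680, then imaged on a CQ1 microscope at 37°C and 5% CO2 after compound addition. CellPathfinder machine-learning gating split cells into Hoechst high-intensity objects or normal cells. Normal cells were split into healthy, pyknosed or fragmented nuclei, and pyknosed cells into mitotic or apoptotic. Tubulin, mitochondrial-mass and membrane-permeability phenotypes are per cents of healthy-nucleus cells.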

[1] = 12 h, 1 µM, compound concentration 1 uM, replicate 1
[2] = 12 h, 1 µM, compound concentration 1 uM, replicate 2
[3] = 12 h, 10 µM, compound concentration 10 uM, replicate 1
[4] = 12 h, 10 µM, compound concentration 10 uM, replicate 2
[5] = 24 h, 1 µM, compound concentration 1 uM, replicate 1
[6] = 24 h, 1 µM, compound concentration 1 uM, replicate 2
[7] = 24 h, 10 µM, compound concentration 10 uM, replicate 1
[8] = 24 h, 10 µM, compound concentration 10 uM, replicate 2
[9] = 48 h, 1 µM, compound concentration 1 uM, replicate 1
[10] = 48 h, 1 µM, compound concentration 1 uM, replicate 2
[11] = 48 h, 10 µM, compound concentration 10 uM, replicate 1
[12] = 48 h, 10 µM, compound concentration 10 uM, replicate 2

## CC[C@H]1OC(=O)[C@H](C)[C@@H](O[C@H]2C[C@@](C)(OC)[C@@H](O)[C@H](C)O2)[C@H](C)[C@@H](O[C@@H]2O[C@H](C)C[C@H](N(C)C)[C@H]2O)[C@@]2(C)CC(C)=C(O2)[C@H](C)[C@@H](O)[C@]1(C)O
[1]
  Population Apoptotic (%): 37%
  Population Fragmented Nuclei (%): 13%
  Population Healthy Nuclei (%): 72%
  Population Hoechst High Intensity Objects (%): 2%
  Population Membrane Permeable-Phenotype (%): 0%
  Population Mitochondria Different-Phenotype (%): 8%
  Population Mitotic Cells (%): 62%
  Population Normal (%): 97%
  Population Pyknosed Nuclei (%): 13%
  Population Tubulin-Different-Phenotype (%): 40%
  Total Cell Count: 176
[2]
  Population Apoptotic (%): 46%
  Population Fragmented Nuclei (%): 23%
  Population Healthy Nuclei (%): 57%
  Population Hoechst High Intensity Objects (%): 3%
  Population Membrane Permeable-Phenotype (%): 9%
  Population Mitochondria Different-Phenotype (%): 6%
  Population Mitotic Cells (%): 53%
  Population Normal (%): 96%
  Population Pyknosed Nuclei (%): 18%
  Population Tubulin-Different-Phenotype (%): 53%
  Total Cell Count: 170
[3]
  Population Apoptotic (%): 48%
  Population Fragmented Nuclei (%): 24%
  Population Healthy Nuclei (%): 63%
  Population Hoechst High Intensity Objects (%): 3%
  Population Membrane Permeable-Phenotype (%): 0%
  Population Mitochondria Different-Phenotype (%): 25%
  Population Mitotic Cells (%): 52%
  Population Normal (%): 96%
  Population Pyknosed Nuclei (%): 12%
  Population Tubulin-Different-Phenotype (%): 86%
  Total Cell Count: 205
[4]
  Population Apoptotic (%): 40%
  Population Fragmented Nuclei (%): 41%
  Population Healthy Nuclei (%): 33%
  Population Hoechst High Intensity Objects (%): 4%
  Population Membrane Permeable-Phenotype (%): 14%
  Population Mitochondria Different-Phenotype (%): 11%
  Population Mitotic Cells (%): 59%
  Population Normal (%): 95%
  Population Pyknosed Nuclei (%): 25%
  Population Tubulin-Different-Phenotype (%): 73%
  Total Cell Count: 133
[5]
  Population Apoptotic (%): 52%
  Population Fragmented Nuclei (%): 18%
  Population Healthy Nuclei (%): 69%
  Population Hoechst High Intensity Objects (%): 4%
  Population Membrane Permeable-Phenotype (%): 0%
  Population Mitochondria Different-Phenotype (%): 7%
  Population Mitotic Cells (%): 47%
  Population Normal (%): 95%
  Population Pyknosed Nuclei (%): 12%
  Population Tubulin-Different-Phenotype (%): 45%
  Total Cell Count: 173
[6]
  Population Apoptotic (%): 46%
  Population Fragmented Nuclei (%): 29%
  Population Healthy Nuclei (%): 52%
  Population Hoechst High Intensity Objects (%): 3%
  Population Membrane Permeable-Phenotype (%): 7%
  Population Mitochondria Different-Phenotype (%): 5%
  Population Mitotic Cells (%): 53%
  Population Normal (%): 96%
  Population Pyknosed Nuclei (%): 17%
  Population Tubulin-Different-Phenotype (%): 36%
  Total Cell Count: 176
[7]
  Population Apoptotic (%): 52%
  Population Fragmented Nuclei (%): 22%
  Population Healthy Nuclei (%): 69%
  Population Hoechst High Intensity Objects (%): 2%
  Population Membrane Permeable-Phenotype (%): 0%
  Population Mitochondria Different-Phenotype (%): 37%
  Population Mitotic Cells (%): 47%
  Population Normal (%): 97%
  Population Pyknosed Nuclei (%): 8%
  Population Tubulin-Different-Phenotype (%): 89%
  Total Cell Count: 199
[8]
  Population Apoptotic (%): 46%
  Population Fragmented Nuclei (%): 40%
  Population Healthy Nuclei (%): 39%
  Population Hoechst High Intensity Objects (%): 1%
  Population Membrane Permeable-Phenotype (%): 8%
  Population Mitochondria Different-Phenotype (%): 12%
  Population Mitotic Cells (%): 53%
  Population Normal (%): 98%
  Population Pyknosed Nuclei (%): 20%
  Population Tubulin-Different-Phenotype (%): 81%
  Total Cell Count: 127
[9]
  Population Apoptotic (%): 55%
  Population Fragmented Nuclei (%): 17%
  Population Healthy Nuclei (%): 71%
  Population Hoechst High Intensity Objects (%): 3%
  Population Membrane Permeable-Phenotype (%): 0%
  Population Mitochondria Different-Phenotype (%): 9%
  Population Mitotic Cells (%): 44%
  Population Normal (%): 96%
  Population Pyknosed Nuclei (%): 11%
  Population Tubulin-Different-Phenotype (%): 57%
  Total Cell Count: 168
[10]
  Population Apoptotic (%): 56%
  Population Fragmented Nuclei (%): 32%
  Population Healthy Nuclei (%): 54%
  Population Hoechst High Intensity Objects (%): 2%
  Population Membrane Permeable-Phenotype (%): 7%
  Population Mitochondria Different-Phenotype (%): 5%
  Population Mitotic Cells (%): 43%
  Population Normal (%): 97%
  Population Pyknosed Nuclei (%): 13%
  Population Tubulin-Different-Phenotype (%): 56%
  Total Cell Count: 173
[11]
  Population Apoptotic (%): 84%
  Population Fragmented Nuclei (%): 24%
  Population Healthy Nuclei (%): 68%
  Population Hoechst High Intensity Objects (%): 8%
  Population Membrane Permeable-Phenotype (%): 0%
  Population Mitochondria Different-Phenotype (%): 40%
  Population Mitotic Cells (%): 15%
  Population Normal (%): 91%
  Population Pyknosed Nuclei (%): 6%
  Population Tubulin-Different-Phenotype (%): 91%
  Total Cell Count: 216
[12]
  Population Apoptotic (%): 58%
  Population Fragmented Nuclei (%): 43%
  Population Healthy Nuclei (%): 47%
  Population Hoechst High Intensity Objects (%): 7%
  Population Membrane Permeable-Phenotype (%): 6%
  Population Mitochondria Different-Phenotype (%): 8%
  Population Mitotic Cells (%): 41%
  Population Normal (%): 92%
  Population Pyknosed Nuclei (%): 9%
  Population Tubulin-Different-Phenotype (%): 78%
  Total Cell Count: 139

## CN1CCN(c2nc3cc(C(F)(F)F)ccc3n3cccc23)CC1.O=C(O)/C=C\C(=O)O.O=C(O)/C=C\C(=O)O
[1]
  Population Apoptotic (%): 50%
  Population Fragmented Nuclei (%): 18%
  Population Healthy Nuclei (%): 71%
  Population Hoechst High Intensity Objects (%): 0%
  Population Membrane Permeable-Phenotype (%): 0%
  Population Mitochondria Different-Phenotype (%): 5%
  Population Mitotic Cells (%): 50%
  Population Normal (%): 99%
  Population Pyknosed Nuclei (%): 9%
  Population Tubulin-Different-Phenotype (%): 27%
  Total Cell Count: 146
[2]
  Population Apoptotic (%): 26%
  Population Fragmented Nuclei (%): 24%
  Population Healthy Nuclei (%): 46%
  Population Hoechst High Intensity Objects (%): 6%
  Population Membrane Permeable-Phenotype (%): 6%
  Population Mitochondria Different-Phenotype (%): 4%
  Population Mitotic Cells (%): 73%
  Population Normal (%): 93%
  Population Pyknosed Nuclei (%): 30%
  Population Tubulin-Different-Phenotype (%): 47%
  Total Cell Count: 107
[3]
  Population Apoptotic (%): 40%
  Population Fragmented Nuclei (%): 29%
  Population Healthy Nuclei (%): 59%
  Population Hoechst High Intensity Objects (%): 2%
  Population Membrane Permeable-Phenotype (%): 0%
  Population Mitochondria Different-Phenotype (%): 25%
  Population Mitotic Cells (%): 59%
  Population Normal (%): 97%
  Population Pyknosed Nuclei (%): 10%
  Population Tubulin-Different-Phenotype (%): 69%
  Total Cell Count: 207
[4]
  Population Apoptotic (%): 60%
  Population Fragmented Nuclei (%): 35%
  Population Healthy Nuclei (%): 41%
  Population Hoechst High Intensity Objects (%): 4%
  Population Membrane Permeable-Phenotype (%): 4%
  Population Mitochondria Different-Phenotype (%): 38%
  Population Mitotic Cells (%): 40%
  Population Normal (%): 95%
  Population Pyknosed Nuclei (%): 22%
  Population Tubulin-Different-Phenotype (%): 85%
  Total Cell Count: 117
[5]
  Population Apoptotic (%): 66%
  Population Fragmented Nuclei (%): 16%
  Population Healthy Nuclei (%): 72%
  Population Hoechst High Intensity Objects (%): 1%
  Population Membrane Permeable-Phenotype (%): 0%
  Population Mitochondria Different-Phenotype (%): 2%
  Population Mitotic Cells (%): 33%
  Population Normal (%): 98%
  Population Pyknosed Nuclei (%): 10%
  Population Tubulin-Different-Phenotype (%): 23%
  Total Cell Count: 142
[6]
  Population Apoptotic (%): 40%
  Population Fragmented Nuclei (%): 35%
  Population Healthy Nuclei (%): 42%
  Population Hoechst High Intensity Objects (%): 6%
  Population Membrane Permeable-Phenotype (%): 7%
  Population Mitochondria Different-Phenotype (%): 7%
  Population Mitotic Cells (%): 59%
  Population Normal (%): 93%
  Population Pyknosed Nuclei (%): 22%
  Population Tubulin-Different-Phenotype (%): 43%
  Total Cell Count: 104
[7]
  Population Apoptotic (%): 77%
  Population Fragmented Nuclei (%): 24%
  Population Healthy Nuclei (%): 64%
  Population Hoechst High Intensity Objects (%): 6%
  Population Membrane Permeable-Phenotype (%): 0%
  Population Mitochondria Different-Phenotype (%): 32%
  Population Mitotic Cells (%): 22%
  Population Normal (%): 93%
  Population Pyknosed Nuclei (%): 10%
  Population Tubulin-Different-Phenotype (%): 75%
  Total Cell Count: 214
[8]
  Population Apoptotic (%): 63%
  Population Fragmented Nuclei (%): 37%
  Population Healthy Nuclei (%): 43%
  Population Hoechst High Intensity Objects (%): 1%
  Population Membrane Permeable-Phenotype (%): 6%
  Population Mitotic Cells (%): 36%
  Population Normal (%): 98%
  Population Pyknosed Nuclei (%): 19%
  Population Tubulin-Different-Phenotype (%): 86%
  Total Cell Count: 117
[9]
  Population Apoptotic (%): 44%
  Population Fragmented Nuclei (%): 25%
  Population Healthy Nuclei (%): 63%
  Population Hoechst High Intensity Objects (%): 2%
  Population Membrane Permeable-Phenotype (%): 1%
  Population Mitochondria Different-Phenotype (%): 2%
  Population Mitotic Cells (%): 55%
  Population Normal (%): 97%
  Population Pyknosed Nuclei (%): 11%
  Population Tubulin-Different-Phenotype (%): 22%
  Total Cell Count: 162
[10]
  Population Apoptotic (%): 42%
  Population Fragmented Nuclei (%): 37%
  Population Healthy Nuclei (%): 40%
  Population Hoechst High Intensity Objects (%): 3%
  Population Membrane Permeable-Phenotype (%): 0%
  Population Mitotic Cells (%): 57%
  Population Normal (%): 96%
  Population Pyknosed Nuclei (%): 21%
  Population Tubulin-Different-Phenotype (%): 57%
  Total Cell Count: 102
[11]
  Population Apoptotic (%): 77%
  Population Fragmented Nuclei (%): 22%
  Population Healthy Nuclei (%): 68%
  Population Hoechst High Intensity Objects (%): 7%
  Population Membrane Permeable-Phenotype (%): 0%
  Population Mitochondria Different-Phenotype (%): 28%
  Population Mitotic Cells (%): 22%
  Population Normal (%): 92%
  Population Pyknosed Nuclei (%): 9%
  Population Tubulin-Different-Phenotype (%): 77%
  Total Cell Count: 211
[12]
  Population Apoptotic (%): 63%
  Population Fragmented Nuclei (%): 33%
  Population Healthy Nuclei (%): 57%
  Population Hoechst High Intensity Objects (%): 5%
  Population Membrane Permeable-Phenotype (%): 1%
  Population Mitochondria Different-Phenotype (%): 23%
  Population Mitotic Cells (%): 36%
  Population Normal (%): 94%
  Population Tubulin-Different-Phenotype (%): 85%
  Total Cell Count: 118
